Results: ChEMBL document CHEMBL1123121, “Aminotetralone analogues of ketamine: synthesis and evaluation of hypnotic and locomotor properties in mice” (1985)

test system: Mus musculus; experiment: Ability to cause […] in mice represented as no. of counts for each animal for a total of 90 min when 100 mg/kg dose was administered intraperitoneally; assay type: functional; settings: route intraperitoneal
In short: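 Mice given the compound intraperitoneally at 100 mg kg-1, dissolved in distilled water; controls received 0.2 mL normal saline. Each mouse was placed on an electronic activity monitor and its counts were recorded for 90 min after injection. Counts per minute were taken as total counts divided by 90. Six animals per group, mean ± SEM, groups compared by Duncan's multiple-range test. Experiments were run between 13.00 and 17.00 h at 20-24 °C.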

SMILES	Counts [min⁻¹]
CN(C)C1(C)c2ccccc2CCC1O (stereo unspecified)	37.5
CC1(N2CCCCC2)c2ccccc2CCC1O (stereo unspecified)	21.6
CN(C)C1(C)C(=O)CCc2ccccc21 (stereo unspecified)	22.9
CNC1(c2ccccc2Cl)CCCCC1=O (stereo unspecified) [KETAMINE]	94.3
CC1(N)C(=O)CCc2ccccc21 (stereo unspecified)	27.2
CNC1(C)c2ccccc2CCC1O (stereo unspecified)	20.2
CC1(N)CCc2ccccc2C1=O (stereo unspecified)	60.6
CC1(N2CCCCC2)C(=O)CCc2ccccc21 (stereo unspecified)	4.4
CNC1(C)C(=O)CCc2ccccc21 (stereo unspecified)	25.8
CN(C)C1(C)CCc2ccccc2C1=O (stereo unspecified)	67.1
CC1(N)c2ccccc2CCC1O (stereo unspecified)	16.2
